ABCG2 inh = ABCG2 efflux pump inhibitors, primary screen, multiplex with ABCB1, IgMXP3 cells, flow cytometry; inhibition, % at 6.6 µM; Broad substrate specificity ATP-binding cassette transporter ABCG2 (Homo sapiens), Q9UNQ0; JC-1 efflux; actives 0.1% (n = 190,000);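 active means inhibition above 80%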
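Incubation: cells with compound and JC-1, 10 min at 25 °C, rotating, no wash / Test system: IgMXP3 (ABCG2) plus far-red-tagged CCRF-Adr (ABCB1) cells / Compound dosing: one concentration, 6.6 µM final / Also added: JC-1 fluorescent substrate / Evaluation: efflux inhibition in percent versus controls / Detection: flow cytometry, 530 nm JC-1 signal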
Tn7 DDE FP = inhibitors of Tn7 peptide binding to fibrin DD(E), primary screen, biochemical, fluorescence polarization, human fibrin, Tn7 probe | FP displacement of FITC-Tn7 peptide from fibrin DD(E); 0% = median of compound wells per plate | AID 720508, 2013 | actives 0.13% (n = 370,000) | inhibition, % at 8.3 µM | Fibrinogen beta chain (Homo sapiens), P02675;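 active means inhibition above the mean of compounds falling within the control limits plus 3 SD of them, cut at about 14% in these data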
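Assay system: human fibrin DD(E). Input: DD(E) 2 µM final. Medium: Tris buffer with calcium and detergent, pH 7.8. Compound dosing: single point at 8.3 µM. Timing: 10 min plus 3 h, room temperature. Technique: fluorescence polarization of the labelled Tn7 tracer. Read-out: percent inhibition. Replicates: singlicate testing.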
DDE Tn6 FP inh = inhibitors of Tn6 peptide binding to fibrin DD(E), primary screen, biochemical, fluorescence polarization, human fibrin, Tn6 probe; Fibrinogen beta chain (Homo sapiens), P02675; Fibrin DD(E) TRITC-Tn6 fluorescence polarization displacement; inhibition, % at 8.3 µM; actives 0.21% (n = 370,000); AID 720509, 2013;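 active means inhibition above a per-campaign cutoff: mean of compounds within control limits plus 3 SD, cut at about 15% in these data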
Insulin prom up = insulin promoter activators in MIN6 cells, imaging, high-content screening, mouse beta cells | MIN6 insulin promoter-GFP reporter; active compounds read high | z-score at 5 µM | actives 0.3% (n = 190,000) | AID 1625, 2009;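 active means z-score above 3 at 5 µM with at least 500 cells counted in the well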
ABCB1 block = ABCB1 efflux pump inhibitors, primary screen, cell-based, multiplex, flow cytometry, ABCG2 counter-screen. AID 1326, 2008. CCRF-Adr cells, JC-1 efflux. inhibition, % at 6.6 µM. actives 0.067% (n = 190,000); in the data active means inhibition above about 40%;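 further: higher value means more JC-1 retained so stronger ABCB1 efflux block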
Target sequence (P08183 whole entry, looked up): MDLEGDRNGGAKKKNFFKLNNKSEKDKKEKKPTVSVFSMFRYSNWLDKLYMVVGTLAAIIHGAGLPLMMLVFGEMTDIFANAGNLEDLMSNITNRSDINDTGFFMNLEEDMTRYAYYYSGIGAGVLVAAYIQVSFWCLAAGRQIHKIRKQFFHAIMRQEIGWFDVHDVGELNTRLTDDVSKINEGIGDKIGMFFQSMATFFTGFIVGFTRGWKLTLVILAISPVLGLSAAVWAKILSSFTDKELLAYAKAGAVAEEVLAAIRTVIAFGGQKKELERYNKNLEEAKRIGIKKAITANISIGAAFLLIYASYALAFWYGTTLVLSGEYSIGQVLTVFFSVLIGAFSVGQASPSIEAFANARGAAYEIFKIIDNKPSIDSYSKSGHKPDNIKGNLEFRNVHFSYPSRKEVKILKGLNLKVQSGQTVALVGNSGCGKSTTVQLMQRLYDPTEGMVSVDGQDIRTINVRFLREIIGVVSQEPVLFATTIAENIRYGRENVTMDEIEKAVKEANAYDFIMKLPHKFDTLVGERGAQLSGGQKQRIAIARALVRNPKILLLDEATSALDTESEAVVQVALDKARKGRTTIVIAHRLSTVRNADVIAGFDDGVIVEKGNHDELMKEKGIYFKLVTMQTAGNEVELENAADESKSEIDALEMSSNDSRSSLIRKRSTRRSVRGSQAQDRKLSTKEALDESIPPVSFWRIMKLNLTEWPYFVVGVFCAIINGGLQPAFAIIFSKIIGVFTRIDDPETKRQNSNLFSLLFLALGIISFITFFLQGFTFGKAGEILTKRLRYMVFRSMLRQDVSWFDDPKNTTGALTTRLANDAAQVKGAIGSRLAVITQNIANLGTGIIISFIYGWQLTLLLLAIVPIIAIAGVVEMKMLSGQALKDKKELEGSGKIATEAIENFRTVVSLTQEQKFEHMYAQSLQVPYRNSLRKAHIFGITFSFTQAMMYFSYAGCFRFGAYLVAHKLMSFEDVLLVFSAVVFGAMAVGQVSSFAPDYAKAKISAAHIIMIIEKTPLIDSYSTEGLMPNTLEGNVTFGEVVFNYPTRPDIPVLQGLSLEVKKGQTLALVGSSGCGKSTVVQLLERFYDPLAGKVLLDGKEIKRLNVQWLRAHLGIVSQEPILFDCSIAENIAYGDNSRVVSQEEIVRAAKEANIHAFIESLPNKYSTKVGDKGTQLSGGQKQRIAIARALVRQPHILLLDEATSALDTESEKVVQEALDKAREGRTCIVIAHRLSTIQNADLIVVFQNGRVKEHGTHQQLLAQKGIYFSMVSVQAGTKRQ
GRK2 aptamer HTS = compounds blocking aptamer binding on GRK2 – biochemical, human GRK2, bead flow cytometry, HTS, primary screen; Beta-adrenergic receptor kinase 1 (Homo sapiens), P25098; FAM-aptamer displacement from GRK2; inhibition of aptamer binding, % at 10 µM; actives 0.59% (n = 330,000); AID 488847, 2010;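 active means inhibition of aptamer binding above 40%, roughly 3 SD of noise, on plates passing a quality check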;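 further: median bead fluorescence of bound FAM aptamer so fluorescent compounds give negative values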
GRK2 CP1 = GRK2 aptamer-displacing inhibitors, retest, confirmation, biochemical, cherry pick 1, bead flow cytometry | actives 4% (n = 2,000) | aptamer displacement, % at 10 µM | bead-bound GRK2, FAM-aptamer displacement | shares compounds with GRK2 aptamer HTS;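 active means aptamer displacement above 40%, near three times the noise of non-fluorescent compounds, on plates passing quality checks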;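 further: negative values mostly reflect intrinsic compound fluorescence rather than true enhancement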
Aptamer quench SP = aptamer fluorescence quenching in GRK2 counter-screen. fluorescence response (% of DMSO), % at 10 µM. Carboxyfluorescein RNA aptamer on beads, flow cytometry quenching; active compounds read low. AID 504580. shares compounds with GRK2 aptamer HTS. 2,000 tested, under 10 active;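 active means compounds that quench the bead-bound fluorescent RNA probe, cutting fluorescence to under half of the solvent control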;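 further: counterscreen run without GRK2 so only probe quenching by compound is measured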
GRK2 CP2 = GRK2 aptamer-displacing inhibitors, hit retest, confirmation, biochemical, cherry pick 2, bead flow cytometry; AID 504782, 2011; bead-bound GRK2, FAM-aptamer displacement; 360 tested, under 10 active; inhibition of aptamer binding, % at 10 µM; shares compounds with GRK2 aptamer HTS;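 active means inhibition of aptamer binding above 40%, about triple the noise seen with nonglowing compounds, on plates passing quality control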;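 further: negative values mostly come from compounds that fluoresce themselves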
FAM quench SP = quenches fluorescent RNA aptamer, GRK2 hit artifact; shares compounds with GRK2 aptamer HTS; carboxyfluorescein RNA aptamer beads, flow cytometry quenching; active compounds read low; fluorescence response vs DMSO, % at 10 µM; 360 tested, under 10 active;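 active means response vs DMSO under 50%, meaning signal dropped by over half, treated as fluorescence quencher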;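 further: labelled aptamer on streptavidin beads without GRK2 as a quench counter-screen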
Hits are given with their value; . = inactive; ? = inconclusive; / = no result shown. In the library only some 0.99% were active in any assay of this set; here they are far more common.

SMILES | ABCG2 inh | Tn7 DDE FP | DDE Tn6 FP inh | Insulin prom up | ABCB1 block | GRK2 aptamer HTS | GRK2 CP1 | Aptamer quench SP | others
O=C(NCc1cccc2ccccc12)C1CCCN(c2nc3ccccc3o2)C1 (centres undefined) | / | . | . | / | / | / | / | /
COC(=O)[C@]12C[C@H](CC(=O)NCC3CCCCC3)C(=O)N(Cc3ccco3)C1=C[C@H](COCc1ccccc1)O[C@@H]2C | / | . | . | / | / | / | / | /
COC(=O)C1C(=O)c2c(n[nH]c2C)CC1(C)C (centres undefined) | . | . | . | . | . | . | / | /
Fc1ccc(-c2cn(-c3ccccc3)c3[n+]2CCS3)cc1 | / | . | . | . | / | 43 | . | .
O=C(OCCOc1ccccc1)c1n[nH]c2ccccc12 | / | . | . | . | / | 78 | . | .
O=C(COC(=O)c1ccc(S(=O)(=O)N2CCOCC2)cc1)NCc1ccccc1 | / | . | . | / | / | . | / | /
O=c1c2c(ncn2C2CCCC2)n(Cc2ccccc2)c(=O)n1CCOc1ccc(Br)cc1 | . | . | . | . | . | 100 | / | / | GRK2 CP2=.;FAM quench SP=.
CN1C/C(=C/c2ccncc2)C(=O)/C(=C/c2ccncc2)C1 | / | . | . | / | / | . | / | /
COc1ccc(CC(=O)N2CCN(C(=O)Cc3ccc(OC)c(OC)c3)CC2)cc1OC | / | . | . | / | / | / | / | /
Cc1ccc(-n2cnnn2)c2cccnc12 | . | . | . | . | . | . | / | /
CC[n+]1ccccc1/C=C/c1ccc(N(C)C)cc1 | . | . | . | ? | . | / | / | /
O=C(NCc1ccccc1Cl)C1CCC(CNS(=O)(=O)c2cccc3cccnc23)CC1 (centres undefined) | / | . | . | / | / | / | / | /
COc1ccc(CN(C)C(=O)c2cccc(S(=O)(=O)N3CCN(c4ccccc4)CC3)c2)c(OC)c1OC | / | . | . | / | / | . | / | /
CC(C)[C@@H](NC(=O)OC(C)(C)C)c1cc(C(=O)c2c(-c3ccccc3)[nH]c3ccccc23)c(N)s1 | / | . | . | / | / | / | / | /
Cc1noc(C)c1C(C)C1=CCCCC1 (centres undefined) | / | . | . | / | / | / | / | /
COc1ccc2cc3cc(C(=O)N4CCN(c5ccccn5)CC4)oc3nc2c1 | / | . | . | / | / | 57 | . | .
C=CC[C@@H](CC(=O)N(CCO)Cc1ccccc1)C(=O)N[C@@H](COC(=O)[C@@H](CC=C)Cc1ccc(F)cc1)Cc1ccccc1 | / | . | . | / | / | . | / | /
C=CCN1C(=O)/C(=C/c2ccc(-c3ccc(F)cc3)o2)SC1=S | / | . | . | / | / | 43 | . | .
C=CCOc1ccc(C(c2c(C(=O)O)[nH]c3ccccc23)c2c(C(=O)O)[nH]c3ccccc23)cc1 | / | . | . | / | / | 79 | . | .
CCC(=O)Nc1cccc(C2=NOC3(C2)C[C@H](C(N)=O)N(C(=O)Cc2ccc([N+](=O)[O-])cc2)C3)c1 (some centres undefined) | / | . | . | . | / | . | / | / | GRK2 CP2=.;FAM quench SP=.
CN1C(=O)c2cc(NC(=O)C3CC3)ccc2OC[C@H]2O[C@@H](CC(=O)NC3CCC3)CC[C@@H]21 | / | . | . | / | / | / | / | /
Cc1nn(-c2ncc(C(F)(F)F)cc2Cl)c(=O)n1-c1c(F)cccc1F | . | . | . | . | . | . | / | /
CC(Nc1nc(-c2cccc(Br)c2)cs1)c1nc2cc(Cl)c(N3CCCCC3)cc2n1CCOCCO (centres undefined) | / | . | . | / | / | . | . | .
CCCn1c(=O)c2sccc2n2c(CCCC(=O)NCc3ccco3)nnc12 | / | . | . | / | / | 70 | . | .
O=C1CC(=O)N(Cc2cccs2)C(=O)N1 | . | . | . | . | . | . | / | /
SMILES | ABCG2 inh | Tn7 DDE FP | DDE Tn6 FP inh | Insulin prom up | ABCB1 block | GRK2 aptamer HTS | GRK2 CP1 | Aptamer quench SP | others
O=C1c2cccc3c([N+](=O)[O-])ccc(c23)C(=O)N1O | / | . | . | / | / | 56.0 | . | .
CC(C)=C1C2CCC1C1C(=O)N(c3ccc4c(c3)OCO4)C(=O)C21 (centres undefined) | . | . | . | . | . | 48 | / | / | GRK2 CP2=.;FAM quench SP=.
CCC(C)NC(=O)Cn1cnc2sc(C)cc2c1=O (centres undefined) | . | . | . | . | . | 43 | . | .
COc1ccccc1CNC(=O)C1CCCN(S(=O)(=O)c2ccc3c(c2)C(C)(C)C(=O)N3C)C1 (centres undefined) | / | . | . | / | / | . | . | .
O=C(O)c1cccc(Nc2c3ccccc3nc3ccccc23)c1 | / | . | . | / | / | 51.0 | . | .
CCOc1ccc(NC(=O)CC2C(=O)N(CC)C(=S)N2CCNC(C)=O)cc1 (centres undefined) | . | . | . | . | . | 70.0 | / | / | GRK2 CP2=.;FAM quench SP=.
O=C(NCc1ccccc1F)C1CCC(CNS(=O)(=O)c2cccc3cccnc23)CC1 (centres undefined) | / | . | . | / | / | / | / | /
O=C1NC(c2cccc(Br)c2)=N/C1=C\c1ccco1 | . | . | . | . | . | 50 | . | .
Cc1cc(C(F)(F)F)nc(SCC(=O)Nc2ccccc2)n1 | . | . | . | . | . | . | / | /
COc1ccccc1CNC(=O)C1COc2ccccc2O1 (centres undefined) | . | . | . | . | . | 52 | . | .
O=C(Nc1cccc(C(F)(F)F)c1)c1csc(-c2ccncc2)n1 | . | . | . | . | . | . | / | /
COc1ccccc1NC(=O)NCCCl | . | . | . | / | . | 60 | / | / | GRK2 CP2=.;FAM quench SP=.
CCNc1c(NS(=O)(=O)c2ccc(OC)c(Cl)c2)c(=O)oc2ccccc12 | / | . | . | / | / | 69.0 | . | .
CCOc1ccc(Cl)cc1CSc1n[nH]c(CC)n1 | . | . | . | . | . | 61 | . | .
COC(=O)c1ccccc1N1C(=O)[C@@H]2C(c3ccc(F)cc3)=NO[C@@H]2C1=O | . | . | . | . | . | . | / | / | GRK2 CP2=.;FAM quench SP=.
